Experimental findings from ChEMBL document CHEMBL1133118 (J Med Chem, 2000) are described below.

Experiment [1] deals with Adenosine receptors; A1 & A3 (Homo sapiens) (UniProt P30542+P0DMS8). The experiment is described as follows: Ratio of binding affinity of human A1 receptor to that of human A3 receptor. The experiment is classed as protein assay. Summed up:
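Ki ratio from displacement in CHO membranes, 6–8 concentrations, n=3-6, filtration counting. A1: 1 nM [3H]DPCPX, 50 μg protein, 120 min at 25 °C, nonspecific with 10 μM CHA. A3: 1 nM [3H]MRE3008-F20, 50 μg protein, Tris/10 mM MgCl2 pH 7.4, 120 min at 4 °C, nonspecific with 1 μM MRE3008-F20.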

Experiment [2] addresses T1, Adenosine receptor A3 (Homo sapiens, UniProt P0DMS8).
T1 sequence (P0DMS8 whole entry): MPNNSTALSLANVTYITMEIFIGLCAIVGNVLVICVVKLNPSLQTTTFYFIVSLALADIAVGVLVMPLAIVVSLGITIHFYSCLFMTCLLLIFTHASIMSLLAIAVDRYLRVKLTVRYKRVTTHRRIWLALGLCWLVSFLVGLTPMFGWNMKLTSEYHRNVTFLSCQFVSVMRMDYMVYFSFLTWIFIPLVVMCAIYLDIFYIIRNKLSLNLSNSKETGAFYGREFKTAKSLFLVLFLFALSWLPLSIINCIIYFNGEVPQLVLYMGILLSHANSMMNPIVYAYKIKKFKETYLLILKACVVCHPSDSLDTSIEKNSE
Put plainly: Displacement of [3H]MRE3008-F20 from human adenosine A3 receptor expressed in CHO cells; range 691-952. The experiment is classed as cell-based. For orientation: Displacement assays read how much labelled ligand stays bound in the presence of the test substance.

Experiment [3] addresses Adenosine receptors; A2b & A3 (Homo sapiens) (UniProt P29275+P0DMS8). Put plainly: Ratio of binding affinity of human A2B receptor to that of human A3 receptor. The experiment is classed as protein assay. Summed up:
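Ki ratio, n=3-6, 6–8 concentrations. A2B in HEK-293 membranes (20 μg): 40 nM [3H]DPCPX, 50 mM Tris HCl, 10 mM MgCl2, 1 mM EDTA, 0.1 mM benzamidine pH 7.4, 2 IU/mL adenosine deaminase, 60 min at 25 °C, nonspecific with 100 μM NECA. A3 in CHO membranes (50 μg): 1 nM [3H]MRE3008-F20, 120 min at 4 °C.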

The target in experiment [4] is T2, Adenosine receptor A1 (Homo sapiens, UniProt P30542).
T2 sequence (P30542 whole entry): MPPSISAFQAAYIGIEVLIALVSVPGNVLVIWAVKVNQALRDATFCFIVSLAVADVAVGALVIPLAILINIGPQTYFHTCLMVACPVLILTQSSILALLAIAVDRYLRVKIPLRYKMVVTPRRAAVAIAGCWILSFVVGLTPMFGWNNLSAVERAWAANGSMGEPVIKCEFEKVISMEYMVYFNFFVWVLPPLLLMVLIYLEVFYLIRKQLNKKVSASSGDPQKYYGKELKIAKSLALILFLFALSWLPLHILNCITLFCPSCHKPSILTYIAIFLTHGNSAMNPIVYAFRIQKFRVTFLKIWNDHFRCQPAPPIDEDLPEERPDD
The experiment is described as follows: Displacement of [3H]DPCPX from human adenosine A1 receptor expressed in CHO cells; range 4.72-6.23. The experiment is classed as cell-based.

Experiment [5] concerns the target T3, Adenosine receptor A2a (Homo sapiens, UniProt P29274). Put plainly: Displacement of [3H]-SCH- 58261 from human adenosine A2A receptor expressed in CHO cells; range 0.65-1.06. The experiment is classed as cell-based. Summed up: (§1)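 Membranes from CHO cells stably expressing human A2A receptor, grown in DMEM/F12 without nucleosides, resuspended in 50 mM Tris HCl, 10 mM MgCl2, pH 7.4; 50 μg protein/assay. Competition with [3H]SCH 58261 at 6–8 or more compound concentrations, 60 min at 25 °C; nonspecific binding with 50 μM NECA. Filtration on GF/B filters, scintillation counting; n=3-6.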

The target of experiment [6] is T4, Adenosine receptor A2b (Homo sapiens, UniProt P29275).
T4 sequence (P29275 whole entry): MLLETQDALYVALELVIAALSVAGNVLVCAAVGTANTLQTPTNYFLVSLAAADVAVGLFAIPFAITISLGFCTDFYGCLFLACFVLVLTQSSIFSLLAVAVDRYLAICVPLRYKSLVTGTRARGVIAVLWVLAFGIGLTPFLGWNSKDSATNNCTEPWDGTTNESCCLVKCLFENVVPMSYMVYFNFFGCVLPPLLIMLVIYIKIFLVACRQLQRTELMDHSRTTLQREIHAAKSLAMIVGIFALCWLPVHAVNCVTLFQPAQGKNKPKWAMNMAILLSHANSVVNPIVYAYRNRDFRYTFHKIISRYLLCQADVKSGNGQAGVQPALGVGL
Put plainly: Displacement of [3H]-DPCPX from Adenosine A2b receptor expressed in CHO cells; range 8-18. The experiment is classed as cell-based. The following applies: in the assay text read “HEK-293 cells” for “CHO cells”. Summed up:
(§2)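 Human recombinant A2B receptor was expressed in HEK-293 cell membranes (20 μg protein). Incubated with 40 nM [3H]DPCPX in 50 mM Tris HCl, 10 mM MgCl2, 1 mM EDTA, 0.1 mM benzamidine, pH 7.4, with 2 IU/mL adenosine deaminase, at least 6–8 test concentrations, 60 min, 25 °C. Nonspecific binding was taken with 100 μM NECA; n=3-6.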

For experiment [7], the target named is T5, Adenosine receptor A3 (Homo sapiens) (UniProt P0DMS8).
T5 sequence (whole entry): T1 sequence (P0DMS8 whole entry)
Put plainly: Percentage of blockade by 1 uM of the inhibition by 100 nM IB-MECA-inhibited cAMP accumulation in CHO cells expressing human adenosine A3 receptor. The experiment is classed as functional, cell-based. Summed up:
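CHO cells stably expressing human A3 receptor; membranes in 50 mM Tris HCl, 10 mM MgCl2, 1 mM EDTA pH 7.4 with 5 μM GTP, 0.5 mM […] and 2.0 IU/mL adenosine deaminase. Preincubated 10 min at 37 °C, then IB-MECA (100 nM) and/or antagonist with 1 mM ATP and 10 μM forskolin for 10 min. Boiled 2 min. cAMP read by [3H]cAMP competition with adrenal binding protein.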

Experiment [8] has as its target T2, Adenosine receptor A1. The experiment is described as follows: Displacement of [3H]DPCPX from human adenosine A1 receptor expressed in CHO cells; range 83-120. The experiment is classed as cell-based.
Experiment [9] addresses T5, Adenosine receptor A3 (Homo sapiens). The following applies: CHO, 1 uM.
Experiment [10] concerns the target T3, Adenosine receptor A2a. Put plainly: Displacement of [3H]-SCH- 58261 from human adenosine A2A receptor expressed in CHO cells; range 85-164. The experiment is classed as cell-based. Summed up:
as §1

Experiment [11] deals with T1, Adenosine receptor A3. Put plainly: Displacement of [3H]MRE3008-F20 from human adenosine A3 receptor expressed in CHO cells; range 33-48. The experiment is classed as cell-based.
The target of experiment [12] is T4, Adenosine receptor A2b. The experiment is described as follows: Displacement of [3H]DPCPX from Adenosine A2b receptor expressed in […]; range 55-68. The experiment is classed as cell-based. Summed up:
as §2

Experiment [13] concerns the target T4, Adenosine receptor A2b. Put plainly: Displacement of [3H]DPCPX from Adenosine A2b receptor expressed in HEK-293 cells; range 81-101.
Experiment [14] deals with T1, Adenosine receptor A3. Put plainly: Displacement of [3H]MRE3008-F20 from human adenosine A3 receptor expressed in CHO cells; range 7.2-8.9. The experiment is classed as cell-based.
In experiment [15] the target is T1, Adenosine receptor A3. Put plainly: Inhibition of cAMP accumulation in CHO cells expressing human adenosine A3 receptor; range 2.5-9.3. The experiment is classed as functional, cell-based. (Cyclic AMP is a second messenger, typically raised through Gs and lowered through Gi signalling.)
Experiment [16] addresses T1, Adenosine receptor A3. Put plainly: Displacement of [3H]MRE3008-F20 from human adenosine A3 receptor expressed in CHO cells; range 0.51-0.70. The experiment is classed as cell-based.
The target of experiment [17] is T4, Adenosine receptor A2b. The experiment is described as follows: Displacement of [3H]DPCPX from Adenosine A2b receptor expressed in […]; range 188-320. The experiment is classed as cell-based. Put shortly: as §2
Experiment [18] deals with T2, Adenosine receptor A1. Put plainly: Displacement of [3H]DPCPX from human adenosine A1 receptor expressed in CHO cells; range 81-127. The experiment is classed as cell-based.
The target of experiment [19] is T3, Adenosine receptor A2a. The experiment is described as follows: Displacement of [3H]-SCH- 58261 from human adenosine A2A receptor expressed in CHO cells; range 2.40-3.55. The experiment is classed as cell-based.
In experiment [20] the target is T1, Adenosine receptor A3. Put plainly: biochemical.

As usually defined, the pKi is the negative decadic logarithm of the Ki, by convention in mol/L. A lower pKi goes with a large Ki. As a reminder, the inhibition is the percentage by which the read-out fell short of the control. A lower inhibition goes with little suppression. What is called pIC50 is the IC50 on a negative log10 scale, so that one unit is a factor of ten. A lower pIC50 goes with a large IC50.

pIC50, pKi: −log10 of the molar value.

T3 sequence (P29274 whole entry): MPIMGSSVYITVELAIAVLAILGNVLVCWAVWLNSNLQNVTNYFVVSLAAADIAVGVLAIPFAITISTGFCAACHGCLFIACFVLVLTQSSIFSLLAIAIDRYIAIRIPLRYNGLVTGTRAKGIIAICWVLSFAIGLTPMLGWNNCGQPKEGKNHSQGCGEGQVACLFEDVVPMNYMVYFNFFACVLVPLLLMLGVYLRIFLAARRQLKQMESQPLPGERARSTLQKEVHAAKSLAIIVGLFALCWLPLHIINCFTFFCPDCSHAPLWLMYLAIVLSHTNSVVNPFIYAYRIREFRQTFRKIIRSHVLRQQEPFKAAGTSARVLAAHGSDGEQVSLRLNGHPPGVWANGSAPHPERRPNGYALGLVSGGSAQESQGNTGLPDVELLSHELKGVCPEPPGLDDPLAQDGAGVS

Turning to `CC(C)=CCn1cc2c(nc(N)n3nc(-c4ccco4)nc23)n1`, the Ratio in [1] amounted to 0.006; in experiment [3], 0.014. Also, the pKi at Adenosine receptor A3 [2] is 6.09; at Adenosine receptor A1 [4] it was 8.27; at Adenosine receptor A2a [5], 9.10; on Adenosine receptor A2b [6] it was 7.92. Besides, the inhibition in experiment [7] is 12%.
Take `CC(C)CCn1cc2c(nc(NC(=O)Nc3cccc(Cl)c3)n3nc(-c4ccco4)nc23)n1`: the Ratio in [1] was 2.5; in [3], 1.5. Besides, the pKi on Adenosine receptor A1 [8] was 7.00; at Adenosine receptor A2a [10] it was 6.94; on Adenosine receptor A3 [11], 7.40; on Adenosine receptor A2b [12], 7.21. The inhibition in experiment [9] worked out at 45%.
As to `O=C(Nc1cccc(Cl)c1)Nc1nc2nn(CCc3ccccc3)cc2c2nc(-c3ccco3)nn12`, the values for the pKi at Adenosine receptor A2b [13] and on Adenosine receptor A3 [14] were 7.05 and 8.10, respectively. Also, the Ratio came out at 6.3 in experiment [1] and 11.2 in experiment [3]. In experiment [7], the inhibition amounted to 58%.
For `CCn1cc2c(nc(NC(=O)Nc3ccc(OC)cc3)n3nc(-c4ccco4)nc23)n1`, the Ratio in experiment [1] worked out at 1710; in [3] it was 408. The negative-log IC50 (pIC50) on Adenosine receptor A3 [15] was 8.32. The pKi on Adenosine receptor A3 [16] was 9.22; on Adenosine receptor A2b [17], 6.61.
Consider `Cn1cc2c(nc(N)n3nc(-c4ccco4)nc23)n1`, for which the pKi on Adenosine receptor A2b [13] is 7.05; on Adenosine receptor A1 [18], 7.00; at Adenosine receptor A2a [19], 8.55; at Adenosine receptor A3 [20], 6.52. Further, the Ratio in experiment [1] was 0.33; in experiment [3], 0.3. In addition, in [7], the inhibition worked out at 26%.
